The source made the active and inactive calls. The rule behind the calls is not given here.
Assays:
[1] = molecular target: T1, Transforming growth factor beta-1 proprotein/Mothers against decapentaplegic homolog 3 (Homo sapiens) (UniProt P84022+P01137); assay: Inhibition of TGF-beta1/smad3 signaling pathway in human HFL cells assessed as decrease in smad3 phosphorylation at 10 uM after 30 mins by Western blot analysis; type: cell-based
Outline: (§1)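 HFL1 human lung fibroblasts given TGF-β1 (5 ng/mL) with or without compound at 10 µM: 24 h for α-SMA (cell lysate) and collagen I (medium), 30 min for p-Smad3. RIPA lysis with phosphatase inhibitor, then Western blot. Band density normalized to β-actin. n=3.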

[2] = molecular target: T1, Transforming growth factor beta-1 proprotein/Mothers against decapentaplegic homolog 3 (Homo sapiens); assay: Inhibition of TGF-beta1/smad3 signaling pathway in human HFL cells assessed as decrease in Col1 protein expression level at 10 uM after 24 hrs by Western blot analysis; type: cell-based; outline: as §1
[3] = molecular target: T2, Transforming growth factor beta-1 proprotein/Mothers against decapentaplegic homolog 3 (Mus musculus) (UniProt P04202+Q8BUN5); assay: Inhibition of TGF-beta1/smad3 signaling pathway in mouse NIH/3T3 cell extract assessed as decrease in alpha-SMA protein expression at 10 uM after 24 hrs by Western blot analysis
Mus musculus [4] = assay: In vivo inhibition of TGF-beta1/smad3 signaling pathway in bleomycin-induced pulmonary fibrosis in C57BL/6 mouse model assessed as decrease in smad3 phosphorylation in lung tissue at 100 mg/kg, po qd administered from day 7 to 14 by Western blot analysis; type: functional, organism-based
Mus musculus [5] = assay: In vivo inhibition of TGF-beta1/smad3 signaling pathway in bleomycin-induced pulmonary fibrosis in C57BL/6 mouse model assessed as decrease in Col1 protein expression level in lung tissue at 100 mg/kg, po qd administered from day 7 to 14 by Western blot analysis; type: functional, organism-based
[6] = Cmax in Sprague-Dawley rat at 30 mg/kg, iv by LC-MS/MS analysis; type: ADME, organism-based; design: dose 30 mg/kg, route intravenous; conditions: in vivo
Outline: (§2)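 Male Sprague-Dawley rats (220-350 g) given a single dose, IV 30 mg/kg or PO 150 mg/kg. Heparinized blood sampled at 2 min-8 h (IV) or 5 min-12 h (PO). Plasma protein-precipitated with acetonitrile/MeOH containing buspirone internal standard. Drug quantified by LC/MS-MS, parameters from non-compartmental analysis. n = 5 per curve.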

Rattus norvegicus [7] = assay: AUC (0 to t) in Sprague-Dawley rat at 150 mg/kg, po by LC-MS/MS analysis; type: ADME, organism-based; conditions: in vivo; outline: as §2
Mus musculus [8] = assay: Toxicity in C57/BL6 mouse assessed as mouse survival at 2 g/kg administered orally via gavage daily as single dose for 7 days; type: organism-based; conditions: in vivo, po, 2000 mg/kg, 168 h
Outline: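 C57BL/6 mice, 20-22 g, dosed by oral gavage once daily at 2 g/kg for 7 days, n = 10; survival recorded.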

Mus musculus [9] = assay: In vivo inhibition of TGF-beta1/smad3 signaling pathway in bleomycin-induced pulmonary fibrosis in C57BL/6 mouse model assessed as decrease in alpha-SMA level in lung tissue at 100 mg/kg, po qd administered from day 7 to 14 by immunohistochemical analysis; type: functional, organism-based
Outline: (§3)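 Lungs from bleomycin-challenged C57BL/6 mice (2 U/kg intratracheal; 100 mg/kg daily, days 7-14) were paraffin-embedded and dewaxed. Citrate (0.01 M) microwave antigen retrieval, then 5% serum block. Primary antibodies overnight at 4 °C: α-SMA 1:200, collagen I 1:100, p-Smad3 1:50. Secondary antibody 1 h at room temperature, then hematoxylin counterstain and microscopy.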

[10] = Oral bioavailability in Sprague-Dawley rat at 150 mg/kg by LC-MS/MS analysis; type: ADME, organism-based; conditions: in vivo; outline: as §2
[11] = Stability in rat plasma assessed as parent compound remaining after 3 hrs by LC-MS/MS analysis; type: ADME, cell-free; conditions: read-out: Stability
Outline: (§4)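 Compound solution (1 mM stock) added 1:100 into blank plasma and incubated at 37 °C for up to 12 h. Aliquots quenched in acetonitrile/MeOH with buspirone internal standard and centrifuged. Parent compound and released products quantified by LC/MS-MS.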

[12] = molecular target: T2, Transforming growth factor beta-1 proprotein/Mothers against decapentaplegic homolog 3 (Mus musculus); assay: Inhibition of TGF-beta1/smad3 signaling pathway in mouse NIH/3T3 cells after 18 hrs by CAGA-luciferase reporter gene assay; type: cell-based
[13] = molecular target: T1, Transforming growth factor beta-1 proprotein/Mothers against decapentaplegic homolog 3 (Homo sapiens); assay: Inhibition of TGF-beta1/smad3 signaling pathway in human HFL cell extract assessed as decrease in alpha-SMA protein expression at 10 uM after 24 hrs by Western blot analysis; outline: as §1
Mus musculus [14] = assay: Toxicity in C57/BL6 mouse assessed as mouse survival at 1 to 5 g/kg administered orally via gavage as single dose; type: organism-based; conditions: in vivo, po
Outline: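 Male-unspecified C57BL/6 mice, 20-22 g; single oral gavage dose at 1, 2, 3, 4 and 5 g/kg, n = 10; survival recorded.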

[15] = molecular target: T2, Transforming growth factor beta-1 proprotein/Mothers against decapentaplegic homolog 3 (Mus musculus); assay: Inhibition of TGF-beta1/smad3 signaling pathway in mouse NIH/3T3 cells assessed as decrease in ECM production at 10 uM after 24 hrs; type: cell-based
Rattus norvegicus [16] = assay: AUC (0 to infinity) in Sprague-Dawley rat at 30 mg/kg, iv by LC-MS/MS analysis; type: ADME, organism-based; design: dose 30 mg/kg, time infinity, route intravenous; conditions: in vivo; outline: as §2
[17] = Tmax in Sprague-Dawley rat at 30 mg/kg, iv by LC-MS/MS analysis; type: ADME, organism-based; conditions: in vivo; outline: as §2
[18] = Half life in Sprague-Dawley rat at 30 mg/kg, iv by LC-MS/MS analysis; type: ADME, organism-based; conditions: in vivo; outline: as §2
Rattus norvegicus [19] = assay: AUC (0 to infinity) in Sprague-Dawley rat at 150 mg/kg, po by LC-MS/MS analysis; type: ADME, organism-based; design: dose 150 mg/kg, time infinity, route oral; conditions: in vivo; outline: as §2
Mus musculus [20] = assay: Antifibrotic activity in bleomycin-induced pulmonary fibrosis in C57BL/6 mouse model assessed as fibrotic area in lungs at 100 mg/kg, po qd administered from day 7 to 14 by hematoxylin-eosin staining based fluorescence microscopy; type: functional
Outline: (§5)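 Male C57BL/6 mice (7-8 weeks, n=5/group) given intratracheal bleomycin 2 U/kg under chloral hydrate anaesthesia. Dosing at 100 mg/kg daily from day 7 to day 14, sacrifice at day 14. Left lungs formalin-fixed, paraffin-embedded, 5 µm sections HE-stained. Fibrosis ratio taken as fibrotic-region pixels over total lung pixels.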

[21] = Drug metabolism in rat plasma assessed as (3aR,4aR,5R,6R,8aR,9aR)-6-Hydroxy-8a-methyl-3-methylenedecahydro-2H-spiro[naphtho[2,3-b]furan-5,2'-oxiran]-2-one formation after 12 hrs by LC-MS/MS analysis; type: ADME, cell-free; outline: as §4
Mus musculus [22] = assay: In vivo inhibition of TGF-beta1/smad3 signaling pathway in bleomycin-induced pulmonary fibrosis in C57BL/6 mouse model assessed as decrease in Col1 level in lung tissue at 100 mg/kg, po qd administered from day 7 to 14 by immunohistochemical analysis; type: functional, organism-based; outline: as §3
Mus musculus [23] = assay: Antifibrotic activity in bleomycin-induced pulmonary fibrosis in C57BL/6 mouse model assessed as decrease in collagen content in lung at 100 mg/kg, po qd administered from day 7 to 14 by spectrophotometric method; type: functional, organism-based
Outline: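 Bleomycin model as above: 2 U/kg intratracheal in male C57BL/6 mice, 100 mg/kg daily from day 7 to day 14. Right lungs collected at day 14, dried and acid-hydrolysed, filtered, and pH adjusted to 6.5-8.0. Hydroxyproline then measured by chloramine-T spectrophotometry.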

[24] = Tmax in Sprague-Dawley rat at 150 mg/kg, po by LC-MS/MS analysis; type: ADME, organism-based; conditions: in vivo; outline: as §2
Mus musculus [25] = assay: Antifibrotic activity in bleomycin-induced pulmonary fibrosis in C57BL/6 mouse model assessed as decrease in ECM production at 100 mg/kg, po qd administered from day 7 to 14 by hematoxylin-eosin staining based fluorescence microscopy; type: functional, organism-based; outline: as §5
[26] = Cmax in Sprague-Dawley rat at 150 mg/kg, po by LC-MS/MS analysis; type: ADME, organism-based; design: dose 150 mg/kg, route oral; conditions: in vivo; outline: as §2
[27] = molecular target: T2, Transforming growth factor beta-1 proprotein/Mothers against decapentaplegic homolog 3 (Mus musculus); assay: Inhibition of TGF-beta1/smad3 signaling pathway in mouse NIH/3T3 cell extract assessed as decrease in Smad3 phosphorylation at 10 uM after 30 mins by Western blot analysis; type: protein assay
Rattus norvegicus [28] = assay: AUC (0 to t) in Sprague-Dawley rat at 30 mg/kg, iv by LC-MS/MS analysis; type: ADME, organism-based; conditions: in vivo; outline: as §2
Mus musculus [29] = assay: In vivo inhibition of TGF-beta1/smad3 signaling pathway in bleomycin-induced pulmonary fibrosis in C57BL/6 mouse model assessed as decrease in smad3 phosphorylation level in lung tissue at 100 mg/kg, po qd administered from day 7 to 14 by immunohistochemical analysis; type: functional, organism-based; outline: as §3
[30] = Half life in Sprague-Dawley rat at 150 mg/kg, po by LC-MS/MS analysis; type: ADME, organism-based; conditions: in vivo; outline: as §2
Mus musculus [31] = assay: Toxicity in C57/BL6 mouse assessed as appearance of systemic symptoms at 2 g/kg administered orally via gavage daily as single dose for 30 days; type: organism-based; conditions: in vivo, po, 2000 mg/kg, 720 h
Outline: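 C57BL/6 mice given compound by oral gavage at 2 g/kg once daily for 30 days (n=10) and observed for systemic symptoms and deaths.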

[32] = Drug metabolism in rat plasma assessed as (1aR,2S,5aR,6aR,9aR,9bS)-2,5a-Dimethyl-9-methyleneoctahydro-2H-oxireno[2',3':4,4a]naphtho[2,3-b]furan-8(9H)-one formation after 12 hrs by LC-MS/MS analysis; type: ADME, cell-free; outline: as §4

T1 sequence (P01137 whole entry, looked up): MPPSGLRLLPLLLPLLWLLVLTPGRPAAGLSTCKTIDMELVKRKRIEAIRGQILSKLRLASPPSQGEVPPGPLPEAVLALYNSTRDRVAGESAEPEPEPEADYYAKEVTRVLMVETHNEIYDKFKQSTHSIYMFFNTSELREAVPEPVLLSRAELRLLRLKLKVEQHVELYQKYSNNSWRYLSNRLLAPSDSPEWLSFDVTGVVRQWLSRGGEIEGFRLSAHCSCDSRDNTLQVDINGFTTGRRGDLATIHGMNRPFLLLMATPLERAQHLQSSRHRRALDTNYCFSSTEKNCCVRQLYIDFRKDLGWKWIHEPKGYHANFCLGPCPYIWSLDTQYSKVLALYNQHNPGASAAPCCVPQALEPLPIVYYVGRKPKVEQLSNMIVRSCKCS
T1 sequence (P84022 whole entry, looked up): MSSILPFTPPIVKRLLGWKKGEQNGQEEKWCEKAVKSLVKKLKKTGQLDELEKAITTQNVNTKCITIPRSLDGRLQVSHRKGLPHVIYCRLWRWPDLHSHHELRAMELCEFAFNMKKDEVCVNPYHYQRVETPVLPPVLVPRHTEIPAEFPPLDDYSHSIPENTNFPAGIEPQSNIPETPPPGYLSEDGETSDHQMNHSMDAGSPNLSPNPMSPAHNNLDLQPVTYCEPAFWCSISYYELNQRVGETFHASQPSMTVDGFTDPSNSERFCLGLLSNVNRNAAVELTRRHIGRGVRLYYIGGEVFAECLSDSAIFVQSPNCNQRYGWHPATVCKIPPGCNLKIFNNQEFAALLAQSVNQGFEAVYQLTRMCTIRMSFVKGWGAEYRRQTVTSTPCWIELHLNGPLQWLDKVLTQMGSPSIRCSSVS
T2 sequence (P04202 279-390 limits assumed): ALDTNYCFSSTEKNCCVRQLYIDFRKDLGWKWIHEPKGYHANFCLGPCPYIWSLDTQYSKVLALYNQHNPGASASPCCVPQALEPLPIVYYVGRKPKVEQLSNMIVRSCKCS
T2 sequence (Q8BUN5 2-425 partner limits assumed): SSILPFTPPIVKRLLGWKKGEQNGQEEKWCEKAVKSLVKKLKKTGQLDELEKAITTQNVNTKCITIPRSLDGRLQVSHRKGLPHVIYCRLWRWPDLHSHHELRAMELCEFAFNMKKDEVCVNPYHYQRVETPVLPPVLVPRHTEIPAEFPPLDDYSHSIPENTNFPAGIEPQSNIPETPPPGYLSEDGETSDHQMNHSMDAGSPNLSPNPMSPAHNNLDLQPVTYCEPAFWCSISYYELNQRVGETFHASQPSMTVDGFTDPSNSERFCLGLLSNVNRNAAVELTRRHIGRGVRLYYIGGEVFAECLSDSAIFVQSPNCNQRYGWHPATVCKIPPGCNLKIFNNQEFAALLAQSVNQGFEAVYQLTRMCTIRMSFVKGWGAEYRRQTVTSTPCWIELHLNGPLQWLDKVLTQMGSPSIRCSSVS

In the case of CN(C)C[C@@H]1C(=O)O[C@@H]2C[C@@]3(C)CC[C@@H](O)[C@]4(CO4)[C@@H]3C[C@H]12.O=C(O)/C=C/C(=O)O, the inhibition [1] is reported as “Active”, the inhibition [2] is reported as “Active” and the inhibition [3] is reported as “Active”. The inhibition (Mus musculus [4]) was “Active”, the inhibition (Mus musculus [5]) was “Active” and the Cmax [6] was 22700 ng/mL. The AUCt (Rattus norvegicus [7]) was 171000 ng·h/mL, the Activity (Mus musculus [8]) was “Non-Toxic” and the inhibition (Mus musculus [9]) was “Active”. For the same molecule, the bioavailability [10] was 78%, the remaining at 3 h [11] was > 50% and the inhibition [12] was “Dose-dependent effect”. The inhibition [13] was “Active”, the Activity (Mus musculus [14]) was “Non-Toxic” and the inhibition [15] was “Active”. It also gave an AUC (Rattus norvegicus [16]) of 44900 ng·h/mL, a Tmax [17] of 17 min and a half-life [18] of 81 min. For the same molecule, the AUC (Rattus norvegicus [19]) was 174000 ng·h/mL, the Activity (Mus musculus [20]) was 60.5% and the Drug metabolism [21] was “Metabolite_Detected”. For the same molecule, the inhibition (Mus musculus [22]) was “Active”, the Activity (Mus musculus [23]) was “Active” and the Tmax [24] was 42 min. For the same molecule, the Activity (Mus musculus [25]) was “Active”, the Cmax [26] was 62300 ng/mL and the inhibition [27] was “Active”. For the same molecule, the AUCt (Rattus norvegicus [28]) was 43800 ng·h/mL, the inhibition (Mus musculus [29]) was “Active” and the half-life [30] was 121 min.

With C[C@H]1CCC[C@]2(C)C[C@H]3OC(=O)[C@@H](CN(C)C)[C@H]3[C@@H]3O[C@@]132.O=C(O)/C=C/C(=O)O the inhibition [1] was “Active”, the Activity (Mus musculus [31]) was “Non-Toxic” and the inhibition [2] was “Active”. For the same molecule, the inhibition [3] was “Active”, the inhibition (Mus musculus [4]) was “Active” and the inhibition (Mus musculus [5]) was “Active”. The Cmax [6] was 17500 ng/mL, the AUCt (Rattus norvegicus [7]) was 37600 ng·h/mL and the Activity (Mus musculus [8]) was “Non-Toxic”. For the same molecule, the inhibition (Mus musculus [9]) was “Active”, the bioavailability [10] was 75% and the remaining at 3 h [11] was > 50%. The inhibition [12] was “Dose-dependent effect”, the inhibition [13] was “Active” and the Activity (Mus musculus [14]) was “Non-Toxic”. For the same molecule, the inhibition [15] was “Active”, the AUC (Rattus norvegicus [16]) was 10000 ng·h/mL and the Tmax [17] was 2 min. The half-life [18] was 73 min, the AUC (Rattus norvegicus [19]) was 37800 ng·h/mL and the Activity (Mus musculus [20]) was 71.8%. For the same molecule, the inhibition (Mus musculus [22]) was “Active”, the Activity (Mus musculus [23]) was “Active” and the Tmax [24] was 30 min. The Activity (Mus musculus [25]) was “Active”, the Cmax [26] was 18500 ng/mL and the inhibition [27] was “Active”. The Drug metabolism [32] was “Metabolite_Detected”, the AUCt (Rattus norvegicus [28]) was 10000 ng·h/mL and the inhibition (Mus musculus [29]) was “Active”. For the same molecule, the half-life [30] was 85 min.
